In ChEMBL document CHEMBL3576820, “Discovery of benzimidazole oxazolidinediones as novel and selective nonsteroidal mineralocorticoid receptor antagonists” (ACS Med Chem Lett, 2015):
Activity calls are given as the source filed them. The rule behind the calls is not given here.

Assays:
[1] = biological target: T1, Estrogen receptor (Homo sapiens) (UniProt P03372); assay: Agonist activity at human estrogen receptor alpha by cell-based assay
T1 sequence (whole entry): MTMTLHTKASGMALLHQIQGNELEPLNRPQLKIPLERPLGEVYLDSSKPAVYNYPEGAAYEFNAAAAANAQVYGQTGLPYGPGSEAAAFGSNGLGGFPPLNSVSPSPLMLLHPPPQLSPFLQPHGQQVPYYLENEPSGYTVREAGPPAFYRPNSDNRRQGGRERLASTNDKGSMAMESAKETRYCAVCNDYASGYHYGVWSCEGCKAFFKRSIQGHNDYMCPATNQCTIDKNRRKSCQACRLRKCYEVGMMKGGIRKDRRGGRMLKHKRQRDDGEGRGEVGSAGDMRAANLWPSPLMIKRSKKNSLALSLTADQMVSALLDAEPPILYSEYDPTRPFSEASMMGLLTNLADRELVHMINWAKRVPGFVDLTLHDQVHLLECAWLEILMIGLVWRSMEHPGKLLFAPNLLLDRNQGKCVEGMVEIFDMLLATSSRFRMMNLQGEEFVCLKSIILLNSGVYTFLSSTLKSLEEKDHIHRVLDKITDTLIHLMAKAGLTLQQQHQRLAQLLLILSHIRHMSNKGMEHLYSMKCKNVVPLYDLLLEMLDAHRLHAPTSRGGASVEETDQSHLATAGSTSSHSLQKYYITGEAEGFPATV

[2] = biological target: T2, Progesterone receptor (Homo sapiens) (UniProt P06401); assay: Agonist activity at human progesterone receptor beta by cell-based assay
T2 sequence (whole entry): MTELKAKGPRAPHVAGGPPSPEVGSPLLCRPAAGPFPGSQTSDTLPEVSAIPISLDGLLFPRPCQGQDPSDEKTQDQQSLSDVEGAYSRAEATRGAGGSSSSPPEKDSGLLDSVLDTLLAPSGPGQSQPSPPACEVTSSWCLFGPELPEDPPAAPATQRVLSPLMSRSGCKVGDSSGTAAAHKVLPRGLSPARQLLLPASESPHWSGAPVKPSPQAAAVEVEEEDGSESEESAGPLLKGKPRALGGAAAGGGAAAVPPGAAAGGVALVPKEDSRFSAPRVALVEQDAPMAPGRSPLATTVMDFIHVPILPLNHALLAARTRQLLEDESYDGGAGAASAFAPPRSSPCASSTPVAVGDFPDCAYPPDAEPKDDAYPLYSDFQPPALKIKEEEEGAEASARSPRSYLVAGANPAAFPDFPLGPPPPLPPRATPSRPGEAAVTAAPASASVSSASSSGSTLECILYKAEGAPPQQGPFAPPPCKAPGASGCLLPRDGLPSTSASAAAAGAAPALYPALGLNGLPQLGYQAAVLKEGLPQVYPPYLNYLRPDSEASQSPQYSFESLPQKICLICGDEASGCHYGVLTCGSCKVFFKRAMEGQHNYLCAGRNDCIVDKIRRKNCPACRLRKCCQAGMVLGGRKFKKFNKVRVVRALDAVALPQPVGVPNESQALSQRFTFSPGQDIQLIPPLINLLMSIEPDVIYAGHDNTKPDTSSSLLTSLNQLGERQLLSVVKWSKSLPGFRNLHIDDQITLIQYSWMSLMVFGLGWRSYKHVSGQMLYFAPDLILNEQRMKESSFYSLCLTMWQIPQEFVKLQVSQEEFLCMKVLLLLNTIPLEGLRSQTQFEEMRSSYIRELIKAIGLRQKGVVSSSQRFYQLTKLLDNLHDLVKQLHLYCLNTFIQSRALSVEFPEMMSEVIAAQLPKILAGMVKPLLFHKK

[3] = biological target: T3, Mineralocorticoid receptor (Homo sapiens) (UniProt P08235); assay: Agonist activity at human mineralocorticoid receptor by cell-based assay
T3 sequence (whole entry): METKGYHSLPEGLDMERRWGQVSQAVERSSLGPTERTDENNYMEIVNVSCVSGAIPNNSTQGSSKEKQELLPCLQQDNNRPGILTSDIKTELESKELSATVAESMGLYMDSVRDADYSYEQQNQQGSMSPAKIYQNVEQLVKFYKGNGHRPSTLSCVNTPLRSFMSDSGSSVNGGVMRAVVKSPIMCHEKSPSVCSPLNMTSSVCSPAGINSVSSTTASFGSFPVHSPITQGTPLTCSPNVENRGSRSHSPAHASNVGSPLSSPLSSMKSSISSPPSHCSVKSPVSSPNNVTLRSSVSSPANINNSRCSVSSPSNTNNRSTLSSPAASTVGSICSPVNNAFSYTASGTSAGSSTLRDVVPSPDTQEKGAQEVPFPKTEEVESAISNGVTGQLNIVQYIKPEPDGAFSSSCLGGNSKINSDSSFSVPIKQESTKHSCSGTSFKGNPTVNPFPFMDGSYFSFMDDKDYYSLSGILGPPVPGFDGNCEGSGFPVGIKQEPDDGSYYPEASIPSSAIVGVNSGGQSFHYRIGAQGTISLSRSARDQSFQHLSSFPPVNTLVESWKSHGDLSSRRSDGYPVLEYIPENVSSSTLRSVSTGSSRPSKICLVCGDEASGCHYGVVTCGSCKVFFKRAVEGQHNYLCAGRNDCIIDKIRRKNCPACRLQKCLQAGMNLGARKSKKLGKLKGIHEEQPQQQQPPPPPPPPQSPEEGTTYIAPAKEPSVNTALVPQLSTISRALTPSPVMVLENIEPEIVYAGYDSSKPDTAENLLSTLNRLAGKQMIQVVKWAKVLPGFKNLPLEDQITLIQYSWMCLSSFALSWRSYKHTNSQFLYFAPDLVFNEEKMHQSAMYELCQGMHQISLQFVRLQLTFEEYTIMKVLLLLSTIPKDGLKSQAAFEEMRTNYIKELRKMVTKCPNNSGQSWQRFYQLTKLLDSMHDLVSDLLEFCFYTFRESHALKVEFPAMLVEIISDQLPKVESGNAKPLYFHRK

Rattus norvegicus [4] = assay: Natriuretic activity in WKY rat at 30 to 100 mg/kg, po measured over 6 hrs; assay type: functional, organism-based
[5] = biological target: T4, Mineralocorticoid receptor (Homo sapiens, UniProt P08235); assay: Antagonist activity at human mineralocorticoid receptor overexpressed in CHOK1 cells assessed as inhibition of aldosterone-induced protein interaction with coactivator peptide after 6 hrs by luminescence assay; assay type: cell-based, CHO-K1
T4 sequence (P08235 whole entry): T3 sequence (whole entry)

[6] = Metabolic stability in human liver microsomes assessed as compound remaining at 1 uM after 0.5 hrs; assay type: ADME; settings: read-out: Stability
[7] = Metabolic stability in rat liver microsomes assessed as compound remaining at 1 uM after 0.5 hrs; assay type: ADME; settings: read-out: Stability
[8] = Oral bioavailability in Wistar han rat at 2 mg/kg; assay type: ADME, organism-based; settings: in vivo
Method in brief: (§1)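 Wistar Han rats. IV dose 1 mg/kg in DMSO/PEG200/water (10:60:30), n=2. Oral dose 2 mg/kg in imwitor/tween (1:1) by gavage, n=3. Values are averages. Derived: F%, plasma clearance, Vdss, terminal half-life and oral AUC normalized to dose.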

[9] = Plasma clearance in Wistar han rat at 2 mg/kg, po and 1 mg/kg, iv; assay type: ADME, organism-based; method in brief: as §1
[10] = Volume of distribution at steady state in Wistar han rat at 2 mg/kg, po and 1 mg/kg, iv; assay type: ADME, organism-based; settings: in vivo, read-out: Vdss; method in brief: as §1
[11] = Terminal half life in Wistar han rat at 2 mg/kg, po and 1 mg/kg, iv; assay type: ADME, organism-based; settings: in vivo, read-out: beta t1/2 (converted); method in brief: as §1
Rattus norvegicus [12] = assay: Dose normalized AUC in Wistar han rat at 2 mg/kg, po; assay type: ADME, organism-based; settings: in vivo; method in brief: as §1
[13] = Fraction unbound in 10% human plasma; assay type: ADME, cell-free; settings: 10% plasma
Method in brief: (§2)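 Free fraction measured in the presence of 10% plasma (human or rat), taken as correlating with the free fraction in whole plasma.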

[14] = Fraction unbound in 10% rat plasma; assay type: ADME, cell-free; settings: 10% plasma; method in brief: as §2
[15] = Plasma protein binding in human; assay type: ADME, cell-free; settings: read-out: PPB
[16] = Plasma protein binding in rat; assay type: ADME, cell-free; settings: read-out: PPB

| Compound | Activity [1] | Activity [2] | Activity [3] | Activity (Rattus norvegicus [4]) | IC50 [5] [nM] | remaining at 0.5 h, 1 µM [6] [%] | remaining at 0.5 h, 1 µM [7] [%] | bioavailability [8] [%] | clearance [9] [mL/min/kg] | Vd [10] [L/kg] | half-life [11] [h] | AUC/dose (Rattus norvegicus [12]) [µM·kg·h/mg] | fraction unbound [13] | fraction unbound [14] | fraction unbound [15] | fraction unbound [16] |
| --- | --- | --- | --- | --- | --- | --- | --- | --- | --- | --- | --- | --- | --- | --- | --- | --- |
| CC(=O)S[C@@H]1CC2=CC(=O)CC[C@]2(C)[C@H]2CC[C@@]3(C)[C@@H](CC[C@@]34CCC(=O)O4)[C@H]12 | inactive | inactive | inactive | Active | – | – | – | – | – | – | – | – | – | – | – | – |
| C[C@H](c1ccc(F)cc1)N1C(=O)O[C@](Cc2ccccc2)(c2nc3c(C(F)(F)F)cccc3[nH]2)C1=O | inactive | inactive | inactive | – | 150 | 77 | 51 | 44 | 23 | 3.4 | 2.4 | 0.067 | 0.002 | 0.005 | < 0.01 | < 0.01 |
| C[C@H](c1ccc(F)cc1)N1C(=O)O[C@](Cc2ccccc2)(c2nc3c(Cl)cccc3[nH]2)C1=O | inactive | inactive | inactive | – | 130 | 66 | 6 | – | – | – | – | – | – | – | – | – |
| C[C@H](c1ccc(F)cc1)N1C(=O)O[C@](Cc2ccccc2)(c2nc3cc(-n4cnnn4)ccc3[nH]2)C1=O | inactive | inactive | inactive | – | 120 | 86 | 64 | – | – | – | – | – | – | – | – | – |
